Laboratory results from ChEMBL document CHEMBL1151962, “Identification of N,1,4,4-tetramethyl-8-{[4-(4-methylpiperazin-1-yl)phenyl]amino}-4,5-dihydro-1H-pyrazolo[4,3-h]quinazoline-3-carboxamide (PHA-848125), a potent, orally available cyclin dependent kinase inhibitor” (J Med Chem, 2009).
Values after ≈ are worked out from the molar mass of the structure shown.

How the values were obtained:
[1] = biological target: Cyclin-dependent kinase 2 (Homo sapiens, UniProt P24941); test: Inhibition of CDK2/Cyclin A
Aurora kinase A = biological target: T1, Aurora kinase A (Homo sapiens, UniProt O14965); test: Inhibition of Aurora A
T1 sequence (O14965 whole entry): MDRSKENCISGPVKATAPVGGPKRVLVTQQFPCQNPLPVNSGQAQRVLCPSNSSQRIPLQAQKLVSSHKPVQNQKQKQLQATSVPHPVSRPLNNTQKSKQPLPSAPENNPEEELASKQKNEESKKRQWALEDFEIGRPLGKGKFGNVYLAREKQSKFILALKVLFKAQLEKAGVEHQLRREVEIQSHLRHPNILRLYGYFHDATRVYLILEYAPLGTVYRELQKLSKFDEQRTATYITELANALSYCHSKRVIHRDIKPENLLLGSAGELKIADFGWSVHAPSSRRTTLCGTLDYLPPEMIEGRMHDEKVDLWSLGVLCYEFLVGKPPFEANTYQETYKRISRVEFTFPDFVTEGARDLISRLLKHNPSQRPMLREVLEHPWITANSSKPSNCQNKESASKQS

A2780 = test: Antiproliferative activity against human A2780 cells after 72 hrs by cell Titer_Glo assay; type: functional, cell-based; conditions: A2780, 72 h
How it was run: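 A2780 cells were seeded at 10000–30000 cells/cm² in medium with 10% FCS. After 24 h they were treated with serial dilutions of compound, in two replicates. Cell amount was read by Cell Titer Glo 72 h after treatment. IC50 came from sigmoidal fitting.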

[2] = Solubility at pH 7; type: physicochemical; conditions: buffer
[3] = Half life in fasted nu/nu mouse at 10 mg/kg, po by LC/MS/MS analysis; type: ADME, organism-based; set-up: dose 10 mg/kg, route oral; conditions: in vivo
How it was run: (§1)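 Overnight-fasted male Nu/Nu mice received a single 10 mg/kg dose iv or orally, in 5% dextrose vehicle, given as the hydrochloride salt. Three mice per route. Saphenous vein blood was drawn predose and at 0.083 (iv) or 0.25 (po), 0.5, 1, 6 and 24 h. Samples were spun at 10000g for 3 min at 4 °C, and plasma was stored at -80 °C until analysis.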

Mus musculus = test: Hepatic blood flow in fasted nu/nu mouse at 10 mg/kg, iv by LC/MS/MS analysis; type: ADME, organism-based, Liver; set-up: dose 10 mg/kg, route intravenous; conditions: in vivo
Cytochrome P450 3A4 = Cytochrome P450 3A4 (Homo sapiens, UniProt P08684); test: Inhibition of human CYP3A4 assessed as compound remaining by LC/MS/MS analysis; type: ADME; set-up: concentration or dose not given beside the values
Sequence of Cytochrome P450 3A4 (P08684 whole entry): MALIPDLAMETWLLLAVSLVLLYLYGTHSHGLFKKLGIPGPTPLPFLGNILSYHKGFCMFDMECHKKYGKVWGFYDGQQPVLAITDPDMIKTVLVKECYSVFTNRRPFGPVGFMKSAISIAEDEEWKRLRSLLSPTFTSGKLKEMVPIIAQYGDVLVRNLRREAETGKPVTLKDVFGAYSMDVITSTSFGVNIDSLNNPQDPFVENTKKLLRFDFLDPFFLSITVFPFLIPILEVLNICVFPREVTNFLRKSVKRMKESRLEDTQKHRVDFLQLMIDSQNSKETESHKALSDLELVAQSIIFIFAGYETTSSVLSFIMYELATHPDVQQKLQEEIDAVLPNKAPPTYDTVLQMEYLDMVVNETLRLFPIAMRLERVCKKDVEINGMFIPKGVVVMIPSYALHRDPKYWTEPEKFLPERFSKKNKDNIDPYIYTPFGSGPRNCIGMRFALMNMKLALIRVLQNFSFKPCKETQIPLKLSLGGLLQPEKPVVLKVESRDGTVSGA

[4] = Half life in fasted nu/nu mouse at 10 mg/kg, iv by LC/MS/MS analysis; type: ADME, organism-based; set-up: dose 10 mg/kg, route intravenous; conditions: in vivo; how it was run: as §1
[5] = Solubility in 5% dextrose; type: physicochemical
[6] = AUC in fasted nu/nu mouse at 10 mg/kg, po LC/MS/MS analysis; type: ADME, organism-based; set-up: dose 10 mg/kg, route oral; conditions: plasma; how it was run: as §1
[7] = Volume of distribution at steady state in fasted nu/nu mouse at 10 mg/kg, iv by LC/MS/MS analysis; type: ADME, organism-based; set-up: dose 10 mg/kg, route intravenous; conditions: in vivo, read-out: Vdss; how it was run: as §1
[8] = Cmax in fasted nu/nu mouse at 10 mg/kg, po by LC/MS/MS analysis; type: ADME, organism-based; set-up: dose 10 mg/kg, route oral; conditions: in vivo; how it was run: as §1
[9] = Clearance in fasted nu/nu mouse at 10 mg/kg, iv by LC/MS/MS analysis; type: ADME, organism-based; set-up: dose 10 mg/kg, route intravenous; conditions: in vivo; how it was run: as §1
[10] = Oral bioavailability in fasted nu/nu mouse at 10 mg/kg by LC/MS/MS analysis; type: ADME, organism-based; conditions: in vivo; how it was run: as §1

SMILES: CNC(=O)c1nn(C)c2c1C(C)(C)Cc1cnc(Nc3cccc(CN4CCOCC4)c3)nc1-2
- IC50 [1]: 160 nM
- IC50 (Aurora kinase A): 638 nM
- IC50 (A2780): 870 nM
- solubility [2]: 121 µM (≈ 55.8 µg/mL)

SMILES: CNC(=O)c1nn(C)c2c1C(C)(C)Cc1cnc(Nc3ccc(OC4CCN(C)CC4)cc3)nc1-2
- IC50 [1]: 29 nM
- IC50 (Aurora kinase A): 1340 nM
- IC50 (A2780): 170 nM
- solubility [2]: 183 µM (≈ 87 µg/mL)

SMILES: CN1CCN(c2cccc(Nc3ncc4c(n3)-c3c(c(C(N)=O)nn3C)CC4)c2)CC1
- IC50 [1]: 1 nM
- IC50 (Aurora kinase A): 30 nM
- IC50 (A2780): 30 nM
- solubility [2]: 47 µM (≈ 19.7 µg/mL)

SMILES: CNC(=O)c1nn(C)c2c1C(C)(C)Cc1cnc(Nc3ccc(N4CCOCC4)cc3)nc1-2
- IC50 [1]: 137 nM
- IC50 (Aurora kinase A): 649 nM
- IC50 (A2780): 370 nM
- solubility [2]: 46 µM (≈ 20.6 µg/mL)

SMILES: CNC(=O)c1nn(C)c2c1C(C)(C)Cc1cnc(Nc3ccc(CN4CCN(C)CC4)cc3)nc1-2
- IC50 [1]: 55 nM
- IC50 (Aurora kinase A): 1620 nM
- IC50 (A2780): 240 nM
- solubility [2]: 170 µM (≈ 80.7 µg/mL)

SMILES: Cn1nc(C(N)=O)c2c1-c1nc(Nc3ccc(N4CCOCC4)cc3)ncc1CC2
- IC50 [1]: 14 nM
- IC50 (Aurora kinase A): 51 nM
- IC50 (A2780): 120 nM
- solubility [2]: 10 µM (≈ 4.05 µg/mL)

SMILES: CNC(=O)c1nn(C)c2c1C(C)(C)Cc1cnc(Nc3cccc(N4CCOCC4)c3)nc1-2
- IC50 [1]: 248 nM
- IC50 (Aurora kinase A): 625 nM
- IC50 (A2780): 700 nM
- solubility [2]: 51 µM (≈ 22.8 µg/mL)

SMILES: Cn1nc(C(=O)NC2CC2)c2c1-c1nc(Nc3ccccc3)ncc1CC2
- solubility [2]: 1 µM (≈ 0.36 µg/mL)

SMILES: CNC(=O)c1nn(C)c2c1C(C)(C)Cc1cnc(Nc3cccc(N4CCN(C)CC4)c3)nc1-2
- IC50 [1]: 31 nM
- IC50 (Aurora kinase A): 1000 nM
- IC50 (A2780): 530 nM
- solubility [2]: 182 µM (≈ 83.8 µg/mL)

SMILES: CNC(=O)c1nn(C)c2c1C(C)(C)Cc1cnc(Nc3ccc(CN(C)C)cc3)nc1-2
- IC50 [1]: 35 nM
- IC50 (Aurora kinase A): > 5000 nM
- IC50 (A2780): 110 nM
- solubility [2]: 206 µM (≈ 86.4 µg/mL)

SMILES: CNC(=O)c1nn(C)c2c1C(C)(C)Cc1cnc(Nc3ccc(N4CCN(C)CC4)cc3)nc1-2.Cl
- half-life [3]: 2.9 h
- Activity (Mus musculus): 36%
- Activity (Cytochrome P450 3A4): 85%
- half-life [4]: 2.6 h
- solubility [5]: 10000 µg/mL
- AUC [6]: 8.29 µM·h
- Vd [7]: 4.82 L/kg
- Cmax [8]: 2350 nM
- clearance [9]: 31.2 mL/min/kg
- bioavailability [10]: 85%

SMILES: Cn1nc(C(=O)Nc2ccccc2)c2c1-c1nc(Nc3ccccc3)ncc1CC2
- solubility [2]: 1 µM (≈ 0.396 µg/mL)

SMILES: Cn1nc(C(=O)NCCO)c2c1-c1nc(Nc3ccccc3)ncc1CC2
- IC50 [1]: 74 nM
- IC50 (Aurora kinase A): 364 nM
- IC50 (A2780): 2380 nM
- solubility [2]: 7 µM (≈ 2.55 µg/mL)

SMILES: CNC(=O)c1nn(C)c2c1C(C)(C)Cc1cnc(Nc3ccc(CN4CCOCC4)cc3)nc1-2
- IC50 [1]: 36 nM
- IC50 (Aurora kinase A): 535 nM
- IC50 (A2780): 350 nM
- solubility [2]: 133 µM (≈ 61.4 µg/mL)

SMILES: CNC(=O)c1nn(C)c2c1C(C)(C)Cc1cnc(Nc3ccc(OC4CCN(C)CC4)cc3)nc1-2.Cl
- half-life [3]: 3.9 h
- Activity (Cytochrome P450 3A4): 63%
- half-life [4]: 1.9 h
- solubility [5]: 10000 µg/mL
- AUC [6]: 2.51 µM·h
- Vd [7]: 5.27 L/kg
- Cmax [8]: 600 nM
- clearance [9]: 43.7 mL/min/kg
- bioavailability [10]: 38%

SMILES: CNC(=O)c1nn(C)c2c1C(C)(C)Cc1cnc(Nc3cccc(N(C)C)c3)nc1-2
- IC50 [1]: 220 nM
- IC50 (Aurora kinase A): 1440 nM
- IC50 (A2780): 3010 nM
- solubility [2]: 41 µM (≈ 16.6 µg/mL)
